# High-throughput results from PubChem BioAssay.
# TAAR1 antag = human TAAR1 antagonism. Q96RJ0. CHO RD-HGA16 TAAR1, Fluo-8 calcium fluorescence, antagonist. inhibition, % at 3 µM. 1.5% of 360,000 active;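 active = inhibition above a per-plate cutoff, the mean inhibition of test compounds on that plate plus 3 SD, cut at about 49% in these data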
# Target sequence (Q96RJ0 whole entry, looked up): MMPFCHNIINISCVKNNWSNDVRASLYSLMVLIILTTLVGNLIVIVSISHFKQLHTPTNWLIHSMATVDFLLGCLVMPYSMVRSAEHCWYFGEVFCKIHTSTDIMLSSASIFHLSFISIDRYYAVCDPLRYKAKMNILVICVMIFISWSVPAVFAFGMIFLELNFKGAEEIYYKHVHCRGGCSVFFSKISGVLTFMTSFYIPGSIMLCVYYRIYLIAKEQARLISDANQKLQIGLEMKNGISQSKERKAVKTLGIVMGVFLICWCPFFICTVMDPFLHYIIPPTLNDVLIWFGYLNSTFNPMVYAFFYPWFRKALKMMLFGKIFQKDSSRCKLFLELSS
#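 System: CHO RD-HGA16 cells bearing hTAAR1. Reagent: EC80 β-phenethylamine stimulus. Schedule: seeding 17-24 h prior, 75-min 37 °C, 30-min RT dye loading. Signal: Fluo-8 intracellular calcium dye fluorescence, real-time kinetic reads. Read-out: % inhibition from peak post-agonist over basal fluorescence ratio. Benchmarks: vehicle wells and EC80 agonist wells. Replicates: n of 1.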
# OX1R antag-1 = OX1R (human) antagonism; O43613; inhibition, % at 6.6 µM; 1.8% of 330,000 active; OX1R-expressing cells, FRET antagonist read-out; in the data active = inhibition mostly above about 38%, no sharp cut-off; inactive = mostly below about 40%
# CHO parental Ca = counter-screen: ATP calcium response change in parental CHO cells; parental CHO-K1, ATP-induced calcium, Fluo-8 fluorescence; inhibition, % at 5.6 µM; 0.63% of 330,000 active;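 active = inhibition above that plate's mean sample inhibition plus 3 SD, cut at about 26% in these data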
#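 Material: parental CHO cells / Compound: single nominal dose of 5.6 µM per compound / Signal: Fluo-8 fluorescence / Replicates: singlicate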
# GPR7 antagonist = blocks human GPR7 receptor signaling. P48145. inhibition, % at 4.4 µM. GPR7-expressing cells, fluorescence antagonist assay. 1.1% of 290,000 active; in the data active = inhibition above about 16%, passing the limit was not always enough;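 also: cells stimulated with the agonist NPW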
# Target sequence (P48145 whole entry, looked up): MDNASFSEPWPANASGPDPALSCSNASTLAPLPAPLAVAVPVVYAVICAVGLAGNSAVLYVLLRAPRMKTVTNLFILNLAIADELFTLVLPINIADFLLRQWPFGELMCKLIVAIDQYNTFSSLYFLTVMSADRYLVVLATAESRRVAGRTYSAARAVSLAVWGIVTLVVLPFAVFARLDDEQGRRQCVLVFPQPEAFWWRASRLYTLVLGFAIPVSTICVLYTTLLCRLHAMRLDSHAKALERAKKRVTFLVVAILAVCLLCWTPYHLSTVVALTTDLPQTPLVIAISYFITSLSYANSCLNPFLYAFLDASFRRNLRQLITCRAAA
# OX1R antag-2 = blocks the human orexin 1 receptor; inhibition, % at 5 µM; CHO/OX1R cells, Fluo-8 calcium fluorescence, orexin A; O43613; 0.43% of 330,000 active;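 active = inhibition above its plate's threshold, mean inhibition of all tested compounds on the plate plus 3 SD, cut at about 37% in these data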
# TAAR1 ag = agonists of human TAAR1; Q96RJ0; CHO RD-HGA16 TAAR1, Fluo-8 calcium fluorescence; vehicle wells 0%, saturating PEA agonist 100%; activation, % at 3 µM; 0.99% of 360,000 active; AID 624467;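 active = activation above the mean activation of all test compounds in the run plus 3 SD, cut at about 38% in these data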
#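 test system = CHO RD-HGA16 cells carrying human TAAR1 plus Gα16 | schedule = 17-24 h seeding, 75 min 37 °C dye, 30 min RT | compound dosing = 3 µM single concentration | control set = DMSO and PEA EC100 | replicates = n 1 | signal = Fluo-8 fluorescence, 5 s baseline then 140 s kinetic read | measure = percent activation vs PEA EC100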
# OX1R Fluo8 conf = confirmation of human orexin 1 receptor antagonists; shares compounds with OX1R antag-2; CHO/OX1R cells, orexin A calcium Fluo-8 fluorescence; inhibition, % at 5 µM; 38% of 1,100 active; in the data active = inhibition above about 29%
# CHO Ca triplic = signal in parental CHO cells, OX1R antagonist counter-screen; shares compounds with OX1R antag-2; parental CHO-K1, ATP-induced calcium, Fluo-8 fluorescence; inhibition, % at 5.6 µM; 9.3% of 1,100 active;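 active = inhibition above a per-plate limit, the mean inhibition of that plate's test compounds plus 3 SD, cut at about 25% in these data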
# OX1R HTRF confirm = confirmation of human orexin 1 receptor antagonists, HTRF format; shares compounds with OX1R antag-1; OX1R-expressing cells, HTRF antagonist assay; inhibition, % at 6.6 µM; 49% of 1,800 active; in the data active = inhibition above about 55%;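 also: CHO cells expressing OX1R stimulated with orexin A at about EC80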
# CHO-K1 HTRF = counter-screen: parental CHO-K1 HTRF response. shares compounds with OX1R antag-1. parental CHO-K1 cells, HTRF counterscreen. inhibition, % at 6.6 µM. 48% of 1,800 active; in the data active = inhibition above about 17%
# Numbers stand for hits; – = inactive; · = no result shown. This is a sample that favours compounds with a hit; in the whole collection about 4.6% have one here.
SMILES,TAAR1 antag,OX1R antag-1,CHO parental Ca,GPR7 antagonist,OX1R antag-2,TAAR1 ag,OX1R Fluo8 conf,CHO Ca triplic,OX1R HTRF confirm,CHO-K1 HTRF
O=C(CCCn1c(=O)c2ccccc2n(CC(=O)N2CCN(c3ccccc3)CC2)c1=O)NCc1ccco1,–,–,–,–,–,–,·,·,·,·
COC(=O)C1=C(C)N(Cc2ccccc2C(F)(F)F)C(=NCc2cccc(C(F)(F)F)c2)NC1CCc1ccccc1 (configuration not stated),–,·,·,·,·,–,·,·,·,·
O=C(Cn1nnc(-c2ccccc2F)n1)Nc1ccc2c(c1)OCO2,–,–,–,–,–,–,·,·,·,·
N#CCC(=O)Nc1ccc(C(=O)Nc2cccnc2)cc1,–,90.7,–,–,–,–,–,–,–,–
O=C(Nc1ccccc1)N(CCCN1CCOCC1)Cc1cccs1,–,–,–,–,–,–,·,·,·,·
COc1cccc(NC(=O)CN2CCN(c3ccc(F)cc3)CC2)c1,–,–,–,–,–,–,·,·,·,·
CC(Sc1ccc(Cl)cc1)C(=O)NNC(=O)c1ccccc1O (configuration not stated),–,65.5,–,–,–,–,31.9,–,74.7,–
CC1CCN(CCNC(=O)CN(C)S(=O)(=O)c2cccc3nsnc23)CC1,–,149.0,–,–,–,–,·,·,–,29.5
CC1=C(C(=O)OCc2ccccc2)C(c2ccc(C)o2)C2=C(CCCC2=O)N1 (configuration not stated),–,–,–,–,–,–,·,·,·,·
Cc1nc(-c2coc3cc(O)c(C)cc3c2=O)cs1,–,85.7,–,–,–,–,–,–,88.6,–
CCOC(=O)C1CCN(C(=O)CSCc2nc(-c3ccc(OCC)cc3)oc2C)CC1,–,–,–,–,–,–,–,–,·,·
CN(c1ccccc1)S(=O)(=O)c1cccc(NC(=O)COc2cccc([N+](=O)[O-])c2)c1,70,33,–,·,46,–,–,–,–,–
Cc1ccc(/C=C2/Sc3ccccc3N(CC(=O)NCC3CCCO3)C2=O)cc1 (configuration not stated),·,77.5,–,–,55.1,·,58.6,–,87.7,–
CCN1C(=O)c2cccc3c(S(=O)(=O)NCCc4c[nH]c5ccccc45)ccc1c23,–,81.5,–,–,–,–,31.8,–,72.1,–
CC(C)n1ncc2c(C(=O)NCC(=O)Nc3ccccc3Br)cc(C3CC3)nc21,·,39.7,–,·,44.6,·,–,–,–,–
CNC(=O)CC1C(=O)N(Cc2ccccc2)C(=S)N1NC(=O)c1cccc(F)c1 (configuration not stated),–,–,–,–,–,–,·,·,·,·
COc1cc2cc(CN(Cc3nnnn3Cc3ccco3)C3CCCCC3)c(=O)[nH]c2cc1OC,–,–,–,–,–,–,·,·,·,·
O=C(CN1CCN(S(=O)(=O)N2CCCCC2)CC1)Nc1cc(Cl)cc(Cl)c1,–,–,–,–,–,–,·,·,·,·
Cc1[nH]c2ccccc2c1CC(=O)Nc1ccc(Nc2cccnc2)c(Br)c1,–,·,·,·,·,–,·,·,·,·
Nc1[nH]c(C(=O)c2ccccc2)c(-c2ccc(Cl)cc2Cl)c1C(=O)c1ccc(Br)cc1,–,·,·,·,·,–,·,·,·,·
CSc1nc2ccc3nc(NC(=O)c4ccccc4)sc3c2s1,–,83.8,–,–,46.4,–,78.8,–,95.3,–
CCN(CC(=O)Nc1ccc(NC(C)=O)cc1)C(=O)/C=C/c1ccccc1,–,–,–,·,–,–,·,·,·,·
COc1ccccc1NC(=O)COC(=O)CN1C(=O)C(=O)c2ccccc21,–,–,–,–,–,–,·,·,·,·
COc1ccc(S(N)(=O)=O)cc1N(C)S(=O)(=O)c1ccccc1,–,–,–,–,–,–,·,·,·,·
COc1ccc2c(Cl)c(C(=O)N/N=C/c3c(C)[nH]c4ccccc34)sc2c1,–,65,–,–,41,–,63,–,93,–
SMILES,TAAR1 antag,OX1R antag-1,CHO parental Ca,GPR7 antagonist,OX1R antag-2,TAAR1 ag,OX1R Fluo8 conf,CHO Ca triplic,OX1R HTRF confirm,CHO-K1 HTRF
Cc1cccc(NC(=O)/C(C#N)=C\c2cn(CC(=O)O)c3ccccc23)c1,–,82.7,–,–,–,–,37.2,–,78.2,–
COc1ccc(C2CC(=O)C(c3ccc(Br)cc3)=CN2Cc2ccccc2)cc1 (configuration not stated),–,·,·,·,·,–,·,·,·,·
CC(C)(C)[C@@H]1COC(=O)[C@H](Cc2ccc(F)cc2)C/C=C\C[C@@H](CC(=O)N(CCO)Cc2ccccc2)C(=O)N1,–,66.9,–,·,–,–,–,–,72.4,–
O=[N+]([O-])c1cccc(-c2nc(-c3ccccc3)no2)c1,–,–,–,–,–,–,·,·,·,·
NNC(=O)c1nc[nH]c1C(=O)Nc1ccccc1,–,51,–,–,–,–,–,–,–,–
CCOc1ccccc1NC(=O)COC(=O)C(CC(C)C)N1C(=O)C2CC=CCC2C1=O (configuration not stated),–,60.0,–,–,–,–,–,–,–,–
O=C(N/N=C/c1c[nH]c2ccccc12)c1sc2ccccc2c1Cl,–,90,–,–,–,–,41,–,63,–
CC(C)c1ccc(CN(C)C(=O)c2ccc(S(=O)(=O)NCc3ccco3)cc2)cc1,–,41.9,–,·,44.5,–,–,25.0,–,–
CCOc1ccc(C(=O)Nc2cccc3cccnc23)cc1,–,81,–,–,66,–,29,–,87,–
OCCCNc1ncnc2c1ncn2[C@H]1CN(C2CCCC2)C[C@@H](CO)O1,–,·,·,·,·,–,·,·,·,·
Cc1cc(N/N=C/c2ccc(O)c(C)c2O)nc(-c2ccccc2O)n1,56.6,63.4,–,–,50.7,–,39.5,–,–,17.3
OC(c1ccccc1)(c1ccccc1)C1CCN(CCCOc2ccccn2)CC1,–,·,·,·,·,–,·,·,·,·
Nc1[nH]c(C(=O)c2ccccc2)c(-c2ccc(Br)cc2)c1C(=O)c1ccccc1,–,·,·,·,·,–,·,·,·,·
COc1ccccc1CNS(=O)(=O)c1ccc(F)cc1Br,–,·,·,·,·,–,·,·,·,·
Cc1ccc2nc(SCC(=O)c3c(C)[nH]c4ccccc34)[nH]c2c1,–,88.9,–,–,–,–,29.4,–,78.3,–
Cn1ccn(CCCCCCn2ccn(C)c2=S)c1=S,–,·,·,·,·,–,·,·,·,·
